Calls of active or inactive are those of the source. No cut-off for these calls is given here.

Data set [1] relates to Rattus norvegicus. Nature of the data set: Anticonvulsant activity in albino Sprague-Dawley rat assessed as protection against maximal electroshock-induced seizures at 50 mg/kg, po after 4 hrs. It is filed as functional, organism-based. Further details: dose 50 mg/kg. The method, boiled down:
(§1)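 Adult male Sprague-Dawley albino rats (100-150 g) dosed orally with compound suspended in 0.5% methylcellulose (0.04 mL per 10 g). Maximal electroshock challenge at the stated time. Protection is scored in 25% steps as the fraction of animals protected, with neurotoxicity recorded in parallel.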

Data set [2] relates to Rattus norvegicus. Put plainly: Anticonvulsant activity in albino Sprague-Dawley rat assessed as protection against maximal electroshock-induced seizures at 50 mg/kg, po after 30 mins. It is filed as functional. The method, boiled down: as §1
(In the maximal electroshock model the usual endpoint is tonic extension of the hind limbs.)

Data set [3] concerns Rattus norvegicus. Nature of the data set: Neurotoxicity in albino Sprague-Dawley rat at 50 mg/kg, po. It is filed as toxicity, organism-based. The note with it: in vivo. Also noted: dose 50 mg/kg, route oral. The method, boiled down:
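Neurotoxicity was scored in male Sprague-Dawley albino rats (100-150 g) dosed orally with a suspension in 0.5% methylcellulose. The read-out was the fraction of animals showing neurotoxicity (minimal motor impairment).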

The subject of data set [4] is Rattus norvegicus. Put plainly: Anticonvulsant activity in albino Sprague-Dawley rat assessed as protection against scMet-induced seizures at 50 mg/kg, po after 30 mins. It is filed as functional. The method, boiled down: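 Male Sprague-Dawley albino rats (100-150 g) were given the compound orally as a suspension in 0.5% methylcellulose. Seizures were induced by subcutaneous pentylenetetrazol, dissolved in 0.9% saline as a 2.82% solution. The read-out was animals protected over animals tested.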

In data set [5] the test system is Mus musculus. Put plainly: Anticonvulsant activity in ip dosed CF1 albino mouse assessed as protection against scMet-induced seizures. It is filed as functional. The method, boiled down: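 Adult male CF no. 1 albino mice (18-25 g) dosed ip with compound suspended in 0.5% methylcellulose (0.01 mL/g body weight). Seizures were induced by subcutaneous pentylenetetrazol, given as a 0.85% solution in 0.9% saline. ED50 was found by varying the dose to give 3-4 points between 0% and 100% protection, then probit analysis with 95% confidence intervals.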

Data set [6] concerns Mus musculus. Nature of the data set: Anticonvulsant activity in CF1 albino mouse assessed as protection against maximal electroshock-induced seizures at 60 mg/kg, ip. The class given is functional, organism-based. Also noted: dose 60 mg/kg. The method, boiled down:
(§2)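 Adult male CF no. 1 albino mice (18-25 g). Test compound suspended in 0.5% methylcellulose and given intraperitoneally at 0.01 mL/g body weight. Maximal electroshock challenge at the stated time. Read-out is the number of animals protected over the number tested; neurotoxicity is scored in parallel.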

Data set [7] relates to Mus musculus. Nature of the data set: Anticonvulsant activity in CF1 albino mouse assessed as protection against maximal electroshock-induced seizures at 400 mg/kg, ip. It is filed as functional, organism-based. Also noted: dose 400 mg/kg. The method, boiled down:
as §2

The test system of data set [8] is Mus musculus. Put plainly: Neurotoxicity in CF1 albino mouse assessed as minimal motor impairment at 150 mg/kg, ip. It is filed as toxicity, organism-based. Also noted: dose 150 mg/kg, route intraperitoneal. As to conditions: in vivo. The method, boiled down: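 Male CF no. 1 albino mice (18-25 g) received a single ip dose as a suspension in 0.5% methylcellulose. The read-out was the number of animals showing neurotoxicity (minimal motor impairment) over the number tested.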

The test system of data set [9] is Mus musculus. Put plainly: Anticonvulsant activity in CF1 albino mouse assessed as protection against 32 mA-current-induced seizure at 130 mg/kg, ip by 6Hz psychomotor seizure test. Further details: dose 130 mg/kg. It is filed as functional, organism-based. The method, boiled down: (§3)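 6 Hz psychomotor seizure test in male CF no. 1 mice, with compound given ip as a 0.5% methylcellulose suspension. Groups of 8 animals per dose. The 32 mA test used 25, 70 and 130 mg/kg; the 44 mA test used 25, 50, 75 and 100 mg/kg. ED50 and 95% confidence interval were obtained by probit analysis.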

Data set [10] relates to Mus musculus. Put plainly: Anticonvulsant activity in CF1 albino mouse assessed as protection against 44 mA-current-induced seizure at 25 mg/kg, ip by 6Hz psychomotor seizure test. The class given is functional, organism-based. Further details: dose 25 mg/kg. The method, boiled down: as §3
For data set [11], the species on record is Rattus norvegicus. Nature of the data set: Protective index, ratio of TD50 for albino Sprague-Dawley rat to ED50 for scMet-induced albino Sprague-Dawley rat seizure model. It is filed as functional. The method, boiled down: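 Protective index is the rat TD50 (minimal motor impairment) divided by the ED50 in the MES or sc pentylenetetrazol test. Male Sprague-Dawley rats were dosed orally in 0.5% methylcellulose, and both values came from probit analysis.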

The subject of data set [12] is Rattus norvegicus. Put plainly: Anticonvulsant activity in albino Sprague-Dawley rat assessed as protection against maximal electroshock-induced seizures at 100 mg/kg, po. Also noted: dose 100 mg/kg. It is filed as functional, organism-based. The method, boiled down:
as §1

The test system of data set [13] is Mus musculus. Nature of the data set: Teratogenic effect in SWV mouse assessed as number of litters at 671 mg/kg, ip administered on morning of day 8 of gestation. The class given is toxicity, organism-based. The note with it: in vivo. Also noted: dose 671 mg/kg, route intraperitoneal. The method, boiled down:
(§4)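 Inbred SWV mouse strain highly susceptible to VPA-induced neural tube defects. Each dam received a single ip injection on gestation day 8.5, dosed within 1.8-4.2 mmol/kg, against a control of 25% aqueous Cremophor EL. Groups were compared with the control, and with the matched VPA sodium-salt dose, by Fisher's exact test (p < 0.05).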

Data set [14] concerns Mus musculus. Put plainly: Teratogenic effect in SWV mouse assessed as number of implants at 336 mg/kg, ip administered on morning of day 8 of gestation. It is filed as toxicity, organism-based. Also noted: dose 336 mg/kg, route intraperitoneal. The note with it: in vivo. The method, boiled down: as §4
In data set [15] the test system is Mus musculus. Put plainly: Teratogenic effect in SWV mouse assessed as live fetuses at 336 mg/kg, ip administered on morning of day 8 of gestation. It is filed as toxicity, organism-based. As to conditions: in vivo. Also noted: dose 336 mg/kg, route intraperitoneal.
Data set [16] concerns Mus musculus. Nature of the data set: Teratogenic effect in SWV mouse assessed as number of dead fetuses at 671 mg/kg, ip administered on morning of day 8 of gestation. It is filed as toxicity, organism-based. Further details: dose 671 mg/kg, route intraperitoneal. As to conditions: in vivo. The method, boiled down: as §4
Data set [17] concerns Mus musculus. Put plainly: Teratogenic effect in SWV mouse assessed as number of dead fetuses at 502 mg/kg, ip administered on morning of day 8 of gestation. It is filed as toxicity, organism-based. Further details: dose 502 mg/kg, route intraperitoneal. As to conditions: in vivo. The method, boiled down: as §4
The test system of data set [18] is Mus musculus. Put plainly: Teratogenic effect in VPA-induced SWV mouse assessed as number of fetuses with neural tube deffects at 502 mg/kg, ip administered on morning of day 8 of gestation. As to conditions: in vivo. Also noted: dose 502 mg/kg, route intraperitoneal. It is filed as toxicity, organism-based. The method, boiled down: as §4
Data set [19] relates to Mus musculus. Put plainly: Anticonvulsant activity in CF1 albino mouse assessed as protection against maximal electroshock-induced seizures at 100 mg/kg, ip after 0.5 hrs. The class given is functional, organism-based. Also noted: dose 100 mg/kg. The method, boiled down:
as §2

The test system of data set [20] is Mus musculus. Nature of the data set: Anticonvulsant activity in CF1 albino mouse assessed as protection against maximal electroshock-induced seizures at 150 mg/kg, ip after 0.5 hrs. It is filed as functional, organism-based. Further details: dose 150 mg/kg. The method, boiled down:
as §2

In general, ED50 refers to the midpoint of the dose-response relation. Consider `CC1(C)C(C)(C)C1(F)C(N)=O`, for which the result in data set [1], in data set [2], in data set [6], in data set [10], in data set [12] and in data set [20] was inactive. In addition, the Activity entry in data set [3] is “Not Active”; in data set [4], 75%; in data set [8], “Toxic”; in [13], 4; in [14] it was 112; in [15] it was 90.2%. The Activity in data set [16] was 0; in [17] it was 0; in [18] it was 0; in data set [19], “Non-toxic”. For the same molecule, the ED50 in [5] stood at 38 mg/kg. For the same molecule, the result in data set [7] and in data set [9] was Active. For the same molecule, the PI in data set [11] turned out to be 20.

For the origin of these results see ChEMBL document CHEMBL1153988 (J Med Chem, 2009).
